Measurements published in ChEMBL document CHEMBL1150122, “A new cytotoxic epothilone from modified polyketide synthases heterologously expressed in Myxococcus xanthus” (J Nat Prod, 2002).
Calls of active or inactive are those of the source. The rule behind the calls is not given here.

How the values were obtained:
[1] = tested on: SF-268; experiment: Cytotoxicity against human SF268 cells after 3 days by SRB assay; assay type: functional, cell-based; conditions: SF-268, 72 h
Method in brief: (§1)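 Cells kept in RPMI 1640 with 10% FBS and 2 mM L-glutamine, 37 °C, 5% CO2. Trypsinized cells seeded at 5000–7500 per well; compound added 20 h later across 0.001–1000 nM in growth medium. After 3 days, fixed with 10% TCA (4 °C, 1 h), stained 0.2% SRB/1% acetic acid 20 min, dye extracted with 10 mM Tris base, absorbance read at 515 nm.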

[2] = tested on: HL-60; experiment: Cytotoxicity against human HL60 cells after 3 days by SRB assay; assay type: functional, cell-based; conditions: HL-60, 72 h; method in brief: as §1
[3] = tested on: NCI-H460; experiment: Cytotoxicity against human NCI-H460 cells after 3 days by SRB assay; assay type: functional, cell-based; conditions: NCI-H460, 72 h; method in brief: as §1
[4] = tested on: CCRF-CEM; experiment: Cytotoxicity against camptothecin-resistant human CCRF-CEM cells after 3 days by SRB assay; assay type: functional, cell-based; conditions: 72 h; method in brief: as §1
[5] = tested on: CCRF-CEM; experiment: Cytotoxicity against human CCRF-CEM cells after 3 days by SRB assay; assay type: functional, cell-based; conditions: 72 h; method in brief: as §1
[6] = tested on: MCF7; experiment: Cytotoxicity against human MCF7 cells after 3 days by SRB assay; assay type: functional, cell-based; conditions: MCF7, 72 h; method in brief: as §1
[7] = tested on: NCI/ADR-RES; experiment: Cytotoxicity against human NCI/ADR-RES cells after 3 days by SRB assay; assay type: functional, cell-based; conditions: 72 h; method in brief: as §1
[8] = tested on: HL-60; experiment: Cytotoxicity against mitoxantrone-resistant human HL60 cells after 3 days by SRB assay; assay type: functional, cell-based; conditions: HL-60, 72 h; method in brief: as §1
[9] = target: Tubulin (Homo sapiens) (UniProt P68371+Q9H4B7+P0DPH7+P68366+Q13509+Q71U36+P04350+Q3ZCM7+P07437+P68363+Q9BQE3+Q6PEY2+Q13885+Q9BVA1+Q9BUF5); experiment: […] in human MCF7 cells at 1 uM after 2 hrs by SDS-PAGE; assay type: cell-based
Method in brief: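 Confluent MCF-7 cells in 35 mm dishes treated with 1 μM compound for 0, 1 and 2 h at 37 °C. Lysates spun 18000g, 12 min, to separate soluble tubulin (supernatant) from polymerized tubulin (pellet).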

`C/C1=C/C[C@@H](/C(C)=C/c2csc(C)n2)OC(=O)C[C@H](O)C(C)(C)C(=O)[C@H](C)[C@@H](O)[C@@H](C)CCC1` [EPOTHILONE D] was tested, and the IC50 [1] was 14 nM, the IC50 [2] was 8 nM and the IC50 [3] was 8 nM. The IC50 [4] was 15 nM, the IC50 [5] was 22 nM and the IC50 [6] was 8 nM. For the same molecule, the IC50 [7] was 30 nM and the IC50 [8] was 10 nM.

`CC1=C/C[C@@H](/C(C)=C/c2csc(C)n2)OC(=O)C[C@H](O)C(C)(C)C(=O)[C@H](C)[C@@H](O)[C@@H](C)C\C=C\1` gave an IC50 [1] of 40 nM, an IC50 [2] of 25 nM and an IC50 [3] of 34 nM. For the same molecule, the IC50 [4] was 11 nM, the IC50 [5] was 23 nM and the Activity [9] was “Active”. For the same molecule, the IC50 [6] was 28 nM, the IC50 [7] was 35 nM and the IC50 [8] was 18 nM.
